In publication PMC5633258 (International Journal for Parasitology: Drugs and Drug …, 2017):

B1: LdAI (Leishmania donovani) (protein)
chain: MEAGIEATATPAAVSRPPAAPRPGRNTRRILVLYLGGTIGMKKNAAGALEPVAGYLTEQMREMRELRESSEIAPFDIIEYAELLDSSDMNAADYCRIAADVQVHYDEYDGFLIAHGTDTMHYTASALSFLLCNLGKPVIVTGAMVALAEPYNDARRNVVIGMMIASNPKICEVCIFFNDSLFRGNRCNKVYHTYGAFRSLNYPALGVVGATDFVLKDEHLLPQPMGALKIMSDMRGRVGCYPIDPEADVDTFVALLEQKRPRSSPCAFSVTAAPSTDDSDGAQKPLLDAVLLSLNGVGSVQGVVAQQLRRIVAVAHKHNIVVCAVARDISGTLNPSEVQRLHAISPEIVYLNDMCASAAEVKLMYLFGKGLSPAKVAAAMTQNLRGEITPLLEVHAKL

Assays:
[1] = system: LdAI transfected amastigotes (WT-LdAI); assay: MTT survival of LdAI transfected axenic amastigotes; assay type: cell-based, Leishmania donovani
[2] = system: LdAI transcript in axenic amastigotes; assay: Real-time PCR of LdAI expression, axenic amastigotes; assay type: cell-based, Leishmania donovani; settings: AmB treated vs untreated
[3] = system: pLP2-LdAI transfected promastigotes (WT-LdAI); assay: MTT survival of LdAI over-expressing promastigotes; assay type: cell-based, Leishmania donovani
[4] = system: LdAI transcript in promastigotes; assay: Semi quantitative RT-PCR and real-time PCR of LdAI expression, promastigotes; assay type: cell-based, Leishmania donovani; settings: 0.125 μg/ml AmB for 8 h vs untreated
[5] = system: L. donovani wild type AG83 (WT) promastigotes; assay: MTT survival of wild type promastigotes; assay type: cell-based; settings: Leishmania donovani, 48 h
How it was run: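 AG83 promastigotes were kept in M199 (pH 5.5) with 10% FBS. Late-exponential cells, diluted to 2 × 10^6/ml, were exposed to varying concentrations of test compound prepared in FBS-free M199 for 48, 72 and 96 h. Viability was read by MTT at 570 nm as % survival (mean, standard error, three independent experiments). IC50 came from a log(inhibitor) vs normalised response fit.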

LdAI [6] = molecular target: T1, LdAI (Leishmania donovani, UniProt A0A3Q8IA09); assay: Isothermal titration calorimetry with LdAI; assay type: binding; settings: for N (Drug/LdAI) / TΔS / ΔH / ΔG: ITC, direct titration; for N (Drug/LdAI) / TΔS / ΔH: 3 μM LdAI, 298 K; for ΔG: ΔG= ΔH−TΔS
T1 sequence (A0A3Q8IA09 1-398): B1 chain
How it was run: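 Direct ITC at 298 K in 20 mM Tris, 150 mM NaCl, pH 8.0. LdAI in the cell was titrated with test compound: one small injection, then 25 injections. Heats of dilution were normalised by buffer titrations. A single-site model with Levenberg–Marquardt nonlinear fitting gave Ka, ΔH and ΔS, and ΔG was calculated as ΔH − TΔS.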

LdAI [7] = molecular target: T1, LdAI; assay: Fluorometric titration of ligands with LdAI; assay type: binding
How it was run: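 Fluorometric titrations at 298 K in 20 mM Tris, 150 mM NaCl, pH 8.0. Constant enzyme was titrated with increasing ligand (Asp, Glu or test compound), with a 300 s pre-scan delay. Excitation was 274 nm and emission was recorded 290–400 nm. Kd came from a single-site specific binding fit, Y = Bmax*X/(Kd + X).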

LdAI [8] = molecular target: T1, LdAI; assay: Competitive inhibition assay, Gln hydrolysis kinetics; assay type: biochemical; settings: Gln as substrate, LdAI alone, no inhibitor
[9] = substrate: NC(=O)CC[C@H](N)C(=O)O; assay: as above; assay type: biochemical, Leishmania donovani; settings: other: Gln as substrate, LdAI alone, no inhibitor; pH 8.0; 25.0 °C

Row | Molecule | Kd (LdAI [6]) | N (Drug/LdAI) (LdAI [6]) | TΔS (LdAI [6]) | ΔH (LdAI [6]) | ΔG (LdAI [6]) | Kd (LdAI [7]) | further results
1 | C[C@@H]1[C@H](O)[C@@H](C)/C=C/C=C/C=C/C=C/C=C/C=C/C=C/[C@H](O[C@@H]2O[C@H](C)[C@@H](O)[C@H](N)[C@@H]2O)C[C@@H]2O[C@](O)(C[C@@H](O)C[C@@H](O)[C@H](O)CC[C@@H](O)C[C@@H](O)CC(=O)O[C@H]1C)C[C@H](O)[C@H]2C(=O)O [AmB, Amphotericin B] | – | – | – | – | – | – | IC50 ([1]; Leishmania donovani, 48 h): 1.9 ± 0.6 µM; lower IC90 in wild-type than in LdAI over-expressing parasites ([1]; amastigote form): eight; increase in IC50, LdAI transfected vs non-transfected ([1]; amastigotes): eight; increase in LdAI transcript expression (quantitative real time PCR) [2]: five; IC50 ([3]; Leishmania donovani, 48 h): 2.2 ± 0.3 µM; lower IC90 in wild-type than in LdAI over-expressing parasites ([3]; promastigote form): three; increase in IC50, LdAI transfected vs non-transfected ([3]; promastigotes): three; enhancement in LdAI transcription (semiquantitative PCR) [4]: 2.5 fold; increase in LdAI transcript expression (quantitative real time PCR) [4]: four; IC50 [5]: 0.6 ± 0.07 µM
2 | N[C@@H](CCC(=O)O)C(=O)O [Glu, L-glutamic acid] | 5 µM | 2.14 ± 0.6 | -18.38 kcal/mol | -25.6 ± 1.1 kcal/mol | -7.22 kcal/mol | 11.6 ± 1.3 µM | –
3 | NC(=O)CC[C@H](N)C(=O)O [Gln, L-glutamine] | – | – | – | – | – | – | Vmax (LdAI [8]): 267.9 ± 7.6
4 | N[C@@H](CC(=O)O)C(=O)O [Asp, L-aspartic acid] | 7.7 µM | 4.0 ± 0.7 | 0.64 kcal/mol | -6.34 ± 0.3 kcal/mol | -6.98 kcal/mol | 2.4 ± 0.4 µM | –
5 | B1 | – | – | – | – | – | – | Km [9]: 9.5 ± 0.8 mM
